High-throughput results as filed in PubChem.
MrgX1 agonist = human MrgX1 receptor agonism, primary screen | Q96LB2 | MrgX1-HEK293 cells, Fluo-4 calcium fluorescence, agonist mode; stronger effect = higher value | B-score at 10 µM | 310,000 tested, 0.44% active;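 active = calcium response B-score plate-corrected fluorescence ratio at least 3 library SD, with starting fluorescence B-score inside 5 SD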
Target sequence (Q96LB2 whole entry, looked up): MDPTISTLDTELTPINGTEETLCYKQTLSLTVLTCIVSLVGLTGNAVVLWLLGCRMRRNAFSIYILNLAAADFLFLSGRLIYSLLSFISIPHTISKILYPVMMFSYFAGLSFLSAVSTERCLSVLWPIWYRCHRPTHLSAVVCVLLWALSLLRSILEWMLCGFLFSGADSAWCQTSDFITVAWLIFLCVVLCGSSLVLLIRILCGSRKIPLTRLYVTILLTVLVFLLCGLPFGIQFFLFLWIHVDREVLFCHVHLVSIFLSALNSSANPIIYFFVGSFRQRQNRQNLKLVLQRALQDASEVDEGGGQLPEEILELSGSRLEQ
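Test system: Stable human MrgX1 HEK293 cell line | Schedule: Overnight plating before 1 h dye loading | Read-out basis: Baseline-normalised fluorescence change ratio, B-scored | Detection: Kinetic calcium dye fluorescence, Fluo-4 NW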
MrgX1 antag = human MrgX1 receptor antagonism, primary screen | 310,000 tested, 1.3% active | B-score at 10 µM | MRGX1-HEK293 calcium flux, Fluo-4, BAM8-22 antagonism; stronger effect = lower value | Q96LB2 | AID 588676;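 active = calcium-response B-score plate-corrected more than 3 library SD below zero, starting fluorescence within 5 deviations, no agonist response on first addition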;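 note: peak minus trough fluorescence over baseline after final BAM8-22 challenge near maximal dose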
RGS4 inh = inhibitors of human RGS4. P49798. HEK293 M3R/RGS4 inducible, Fluo-4 calcium flux; stronger effect = higher value; triggered by carbachol at its EC20. B-score at 10 µM. 310,000 tested, 0.45% active. AID 463165;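 active = B-score, a plate-corrected calcium signal, over three deviations above library mean, with baseline fluorescence within five deviations of library mean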;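 note: RGS4 expression induced by doxycycline in cells with stable M3 receptor; B-score is computed from the integrated fluorescence ratio over baseline after carbachol; higher B-score means a larger calcium signal and so more RGS4 inhibition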
Target sequence (P49798 whole entry, looked up): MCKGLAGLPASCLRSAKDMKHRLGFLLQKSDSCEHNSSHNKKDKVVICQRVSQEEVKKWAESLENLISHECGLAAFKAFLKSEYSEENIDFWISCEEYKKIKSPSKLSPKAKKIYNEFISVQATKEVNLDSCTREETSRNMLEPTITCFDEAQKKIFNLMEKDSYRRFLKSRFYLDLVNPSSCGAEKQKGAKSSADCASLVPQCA
RGS4 act = RGS4 potentiation or activation; 310,000 tested, 0.92% active; AID 463111; HEK293 M3R/inducible RGS4, carbachol calcium flux Fluo4; stronger effect = lower value; B-score at 10 µM;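 active = B-score of the integrated calcium signal more than 4 SD below the library mean, with starting fluorescence not abnormally high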;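 note: negative B-score means reduced calcium response which marks RGS4 activation or potentiation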
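Material: M3R-expressing HEK293 line, RGS4 induced by doxycycline | Schedule: Overnight RGS4 induction, 30 min dye load 37 °C, 20 min compound RT | Measured by: Fluo4 fluorescence kinetic imaging of calcium | Read-out: Integrated calcium ratio converted to B score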
MrgX1 PAM = allosterically activates human MrgX1 receptor signaling; MrgX1-HEK293, Fluo-4 calcium flux, FDSS; stronger effect = higher value; B-score at 10 µM; 310,000 tested, 0.63% active; AID 588675; Q96LB2;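 active = plate-corrected calcium response at least 3 library SD above typical, normal starting fluorescence, not activating the receptor alone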;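 note: compound read alongside a low EC10 to EC30 dose of BAM8-22 agonist; peak minus trough fluorescence over baseline measured at the second addition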
Each line names hits and unclear results; the compound was inactive in the other large screens. The list is not random: actives were taken first. Their share in the collection is about 3.5%.

C=CCN1C(=O)c2ccc(C(=O)N(CC)CC(=O)Nc3c(F)cccc3F)cc2C1=O	none
Cc1cccc(NC(=S)NC2CC3CCCC(C2)N3Cc2ccccc2)c1C (configuration not stated)	none
CC(C)N(C(=O)c1nn(C)c2c1CSc1ccccc1-2)C1CCCCC1	MrgX1 PAM 15
CCOC(=O)C(Cc1ccccc1)NC(=O)Cn1nnc(-c2ccc(SC)cc2)n1 (configuration not stated)	MrgX1 antag -6.9
COc1ccc(NC(=O)CN2C(=O)COc3ccccc32)cc1OC	none
C/C(=N\O)C(C)(C)Nc1ccc(Cl)cc1	MrgX1 agonist 44
O=c1c2c3c(sc2ncn1/N=C/c1ccc([N+](=O)[O-])o1)CCCC3	RGS4 inh 5.2
Cc1c(Br)c([N+](=O)[O-])nn1CC(=O)NCCc1c[nH]c2ccccc12	MrgX1 antag -5
Cc1ccccc1OC(C)C(=O)NCc1cccnc1 (configuration not stated)	none
CCC/C=C(\CCC)C(NS(=O)(=O)c1ccc(C(F)(F)F)cc1)c1ccccc1 (configuration not stated)	RGS4 act -8.2
COC(=O)c1ccccc1NC(=O)C1CCN(C(=O)Cc2ccccc2)CC1	none
CC(/C=C1\SC(=S)N(NS(=O)(=O)c2ccccc2)C1=O)=C\c1ccccc1	MrgX1 antag -8.8
CC(=O)N/C(=C\c1ccccc1)C(=O)Nc1ccccc1C	none
O=C1CSC(c2cccc([N+](=O)[O-])c2)N1c1ccccc1 (configuration not stated)	RGS4 act -7.5
CC(C)(C)n1nnnc1C(c1cccnc1)N(Cc1ccccc1)Cc1cccs1 (configuration not stated)	MrgX1 antag -6
COc1ccc2c(c1)[nH]c1c(N3CCN(Cc4ccc5c(c4)OCO5)CC3)ncnc12	MrgX1 antag -6.1
COc1ccc(OC)c(NCc2nnc(-c3ccccc3)o2)c1	none
NC(=NCc1ccccc1)c1cccc([N+](=O)[O-])c1	none
CC(C)(C)c1ccc(-n2ncc3c2CCCC3NC(=O)c2ccncc2)cc1 (configuration not stated)	RGS4 act -8.9
CCOC(=O)CC(NC(=O)c1cc2cccc(OC)c2oc1=O)c1ccc(OC)cc1 (configuration not stated)	none
CCn1nc(NS(=O)(=O)c2ccc(NC(C)=O)cc2)c2cc3cccc(C)c3nc21	none
CC(Oc1ccc(Br)cc1)C(=O)NC1CCN(Cc2ccccc2)CC1 (configuration not stated)	RGS4 act -7.6
CCN(CC)c1ccc2cc(C(=O)NCc3ccc(F)cc3)c(=N)oc2c1	MrgX1 agonist 37
CCCCc1cc(=O)oc2cc(O)cc(O)c12	MrgX1 agonist 33
CN(C(=O)CSc1nnc(COc2ccccc2F)n1N)C1CCS(=O)(=O)C1 (configuration not stated)	none
COc1ccccc1S(=O)Cc1ccc(C(=O)NCCc2ccc(Cl)cc2)o1 (configuration not stated)	none
COCCNC(=O)C1CC(c2ccc(C(F)(F)F)cc2)=NO1 (configuration not stated)	none
COc1ccc(C(C)NC(=O)c2ccc([N+](=O)[O-])cc2)cc1OC (configuration not stated)	MrgX1 antag -5.5
Cc1cc(NC(=O)CCS(=O)(=O)c2nc(-c3ccccc3)cc(C(F)(F)F)n2)no1	none (no result: RGS4 inh, RGS4 act)
CCN(CC)CCCN(Cc1cc2cc3c(cc2[nH]c1=O)OCO3)C(=S)NCCOC	none
O=C1OC(c2ccc(Br)cc2)=N/C1=C\N1CCCCC1	MrgX1 antag -5.6
CC(=O)c1sc(NC(=O)c2ccc(Cn3cc(Br)cn3)o2)nc1C	MrgX1 PAM 6.5
CCOC(=O)c1c(NC(=O)c2nn(CC)cc2Br)sc2c1CCCCC2	RGS4 act -7
CC1CCCN(CCCOc2ccccc2-c2ccccc2)C1 (configuration not stated)	none (no result: MrgX1 agonist, MrgX1 antag, MrgX1 PAM)
Cc1ccc(S(=O)(=O)N/N=C2/CC(c3ccccc3)Oc3ccccc32)cc1[N+](=O)[O-] (configuration not stated)	none
CCOc1ccc(OCC)c(NC(=O)CCNS(=O)(=O)c2cc(Br)cnc2N)c1	none
Cc1ccc2[nH]c3c(N4CCCCCC4)ncnc3c2c1	none (no result: MrgX1 agonist, MrgX1 antag, MrgX1 PAM)
Cc1ccc(S(=O)(=O)N2CCN(Cc3ccsc3)CC2)cc1	none
CCOC(=O)CSc1nc2ccc(N)cc2s1	none
COc1ccc(/C=C(/C(=O)c2ccc(Cl)cc2Cl)n2cncn2)cc1	MrgX1 agonist 35
CC1CN(S(=O)(=O)c2ccc(F)cc2)C(C)N1C(=O)N1CCOCC1 (configuration not stated)	none
O=C(/C=C/c1ccc(Cl)cc1)N1CCN(c2ccc(Cl)cc2[N+](=O)[O-])CC1	none
N#CCSc1nnc(-c2ccc3c(c2)OCO3)o1	none
CC(C)c1ccc(/C=C2\CC/C(=C\C=N\N(C)C)C2=O)cc1	none
COc1ccc(S(=O)(=O)n2cnc3cc(C)c(C)cc32)cc1	none
Fc1cnc(N/N=C/c2ccc(-c3ccc(Br)cc3)o2)nc1N1CCOCC1	RGS4 act -7.81
Cc1ccc(CSc2nnc(SCC(=O)N/N=C/c3ccc(C(=O)O)cc3)s2)cc1	MrgX1 antag -5.2
CCCC[C@@H]1C[C@H]1[C@@H](NC(=O)c1ccccc1)c1ccccc1C(F)(F)F	none
COc1cccc(/C=C/c2ccc3cccc(O)c3n2)c1OC	RGS4 act -7.4
O=[N+]([O-])c1ccc2nc(NS(=O)(=O)c3ccccc3[N+](=O)[O-])sc2c1	MrgX1 PAM 10
COC(=O)c1ccc(-c2sc3nc(N4CCOCC4)c4c(c3c2N)CCCC4)o1	RGS4 act -8.81, MrgX1 PAM 16.9
CC(=O)c1c(O)c(C)c(-c2ccccc2)n(-c2ccccc2)c1=O	none
Cc1cc(-c2ccccc2)nc(N/N=C/c2ccc(O)cc2O)n1	RGS4 act -7.2
CC(C)Cn1c(CCCNC(=O)c2ccco2)nc2ccccc21	none
CN(NC(=O)c1ccc(Cl)cc1Cl)C1=NS(=O)(=O)c2ccccc21	MrgX1 antag -6.3
Cc1cc(N2CCN(c3ccccc3)CC2)n2cc(-c3ccccc3)nc2n1	none
COc1cc(/C=C2/SC(=O)NC2=O)ccc1OC(=O)c1ccco1	none
COc1ccc(NC(=O)N2CCN(c3nc(-c4cccc(OC)c4)cs3)CC2)cc1	RGS4 act -7
CCCc1cc(O)c2c(C)cc(=O)oc2c1	MrgX1 agonist 31
O=C(O)c1ccc(N/N=C/C2=C(N3CCOCC3)C(=C\c3ccccc3)/CC2)cc1	MrgX1 agonist 34
CC(C)=CCOc1c2ccoc2cc2oc(=O)ccc12	MrgX1 antag -5.7
CN1c2ccccc2C(C)(C)C12CC(c1ccc(S(=O)(=O)N3CCCCC3)cc1)=NO2 (configuration not stated)	none
CC(=O)Nc1ccc(NC(=O)CCC(=O)OCC(=O)c2ccc(C)c([N+](=O)[O-])c2)cc1	MrgX1 antag -5.64
